Values after ≈ are worked out from the molar mass of the structure shown. Active and inactive are the calls of the source. The rule behind the calls is not given here.
Key:
Candida albicans [1] = assay: Antifungal activity against itraconazole/fluconazole resistant Candida albicans ATCC 90819 assessed as fungal growth inhibition by double dilution method; type: functional
How it was run: (§1)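 Broth microdilution after CLSI M27-A3/M38-A2 with minor modifications. A single colony was grown overnight in YPD at 35 °C with shaking at 200 rpm. Cells were mixed 1:1 with compound (final 0.06-31.3 µg/mL, from DMSO stocks) and incubated 48 h at 35 °C.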

J774.A1 = assay: Cytotoxicity against J774A.1 cells assessed as reduction in cell viability at 31.3 microg/ml; type: toxicity, cell-based; details: mouse, dose 31.3 µg/ml
How it was run: (§2)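 Cells in DMEM with 10% FBS and 1% Pen/Strep, seeded at 10,000 cells/well and held overnight at 37 °C, 5% CO2. Compounds added at final 31.3-0.12 µg/mL (0.05% DMSO vehicle) for 24 h. Resazurin then added for 6 h; fluorescence read at ex 560/em 590. Triton X-100 1% as positive control; values normalized to vehicle. Run in quadruplicate.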

[Candida] auris [2] = Antifungal activity against Candida auris AR Bank # 386 assessed as fungal growth inhibition by double dilution method; type: functional; details: Candidozyma auris
How it was run: (§3)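 Broth microdilution after CLSI M27-A3/M38-A2 with minor changes. Single colony grown overnight in YPD at 35 °C, 200 rpm. Compound final range 0.06-31.3 µg/mL; incubated 48 h at 35 °C.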

Candida albicans [3] = assay: Antifungal activity against itraconazole/fluconazole resistant Candida albicans ATCC MYA-1237 assessed as fungal growth inhibition by double dilution method; type: functional; how it was run: as §1
Candida duobushaemulonii [4] = assay: Antifungal activity against Candida duobushaemulonii AR Bank # 391 assessed as fungal growth inhibition by double dilution method; type: functional; details: Candidozyma duobushaemuli; how it was run: as §3
[Candida] auris [5] = Antifungal activity against Candida auris AR Bank # 387 assessed as fungal growth inhibition by double dilution method; type: functional; details: Candidozyma auris; how it was run: as §3
Aspergillus fumigatus [6] = assay: Antifungal activity against Aspergillus fumigatus NRRL 163 assessed as fungal growth inhibition by double dilution method; type: functional
[Candida] auris [7] = Antifungal activity against Candida auris AR Bank # 383 assessed as fungal growth inhibition by double dilution method; type: functional; details: Candidozyma auris; how it was run: as §3
HEK293 = assay: Cytotoxicity against human HEK-293 cells assessed as reduction in cell viability at 31.3 microg/ml; type: toxicity, cell-based; details: dose 31.3 µg/ml; how it was run: as §2
Candida albicans [8] = assay: Antifungal activity against Candida albicans ATCC 10231 assessed as fungal growth inhibition by double dilution method; type: functional; how it was run: as §3
Aspergillus fumigatus [9] = assay: Antifungal activity against Aspergillus fumigatus NRRL 6113 assessed as fungal growth inhibition by double dilution method; type: functional
[Candida] auris [10] = Antifungal activity against Candida auris AR Bank # 0384 assessed as fungal growth inhibition by double dilution method; type: functional; details: Candidozyma auris; how it was run: as §3
[Candida] auris [11] = Antifungal activity against Candida auris AR Bank # 0390 assessed as fungal growth inhibition by double dilution method; type: functional; details: Candidozyma auris; how it was run: as §3
Pichia kudriavzevii [12] = assay: Antifungal activity against Pichia kudriavzevii AR Bank # 397 assessed as fungal growth inhibition by double dilution method; type: functional; how it was run: as §3
[Candida] auris [13] = Antifungal activity against Candida auris AR Bank # 384 assessed as fungal growth inhibition by double dilution method; type: functional; details: Candidozyma auris; how it was run: as §3
[Candida] auris [14] = Antifungal activity against Candida auris AR Bank # 389 assessed as fungal growth inhibition by double dilution method; type: functional; details: Candidozyma auris; how it was run: as §3
[Candida] auris [15] = Antifungal activity against Candida auris AR Bank # 381 assessed as fungal growth inhibition by double dilution method; type: functional; details: Candidozyma auris; how it was run: as §3
Candida duobushaemulonii [16] = assay: Antifungal activity against Candida duobushaemulonii AR Bank # 392 assessed as fungal growth inhibition by double dilution method; type: functional; details: Candidozyma duobushaemuli; how it was run: as §3
Cryptococcus neoformans = assay: Antifungal activity against Cryptococcus neoformans ATCC MYA-895 assessed as fungal growth inhibition by double dilution method; type: functional; how it was run: as §3
Aspergillus nidulans = assay: Antifungal activity against Aspergillus nidulans ATCC 38163 assessed as fungal growth inhibition by double dilution method; type: functional
Nakaseomyces glabratus [17] = assay: Antifungal activity against Candida glabrata ATCC 2001 assessed as fungal growth inhibition by double dilution method; type: functional; how it was run: as §3
[Candida] auris [18] = Antifungal activity against Candida auris AR Bank # 388 assessed as fungal growth inhibition by double dilution method; type: functional; details: Candidozyma auris; how it was run: as §3
[Candida] auris [19] = Antifungal activity against Candida auris AR Bank # 390 assessed as fungal growth inhibition by double dilution method; type: functional; details: Candidozyma auris; how it was run: as §3
Nakaseomyces glabratus [20] = assay: Antifungal activity against Candida glabrata ATCC 22019 assessed as fungal growth inhibition by double dilution method; type: functional; how it was run: as §3
Candida albicans [21] = assay: Antifungal activity against itraconazole/fluconazole susceptible Candida albicans ATCC MYA-2876 assessed as fungal growth inhibition by double dilution method; type: functional; how it was run: as §1
Candida albicans [22] = assay: Antifungal activity against Candida albicans ATCC 64124 assessed as fungal growth inhibition by double dilution method; type: functional; how it was run: as §1
Clavispora lusitaniae = assay: Antifungal activity against Clavispora lusitaniae AR Bank # 398 assessed as fungal growth inhibition by double dilution method; type: functional; how it was run: as §3
Candida albicans [23] = assay: Antifungal activity against itraconazole/fluconazole resistant Candida albicans ATCC MYA-1003 assessed as fungal growth inhibition by double dilution method; type: functional; how it was run: as §1
Saccharomyces cerevisiae [24] = assay: Antifungal activity against Saccharomyces cerevisiae AR Bank # 399 assessed as fungal growth inhibition by double dilution method; type: functional; how it was run: as §3
[Candida] haemuloni [25] = Antifungal activity against Candida haemulonii AR Bank # 395 assessed as fungal growth inhibition by double dilution method; type: functional; details: Candidozyma haemuli; how it was run: as §3
[Candida] haemuloni [26] = Antifungal activity against Candida haemulonii AR Bank # 393 assessed as fungal growth inhibition by double dilution method; type: functional; details: Candidozyma haemuli; how it was run: as §3
Candida duobushaemulonii [27] = assay: Antifungal activity against Candida duobushaemulonii AR Bank # 394 assessed as fungal growth inhibition by double dilution method; type: functional; details: Candidozyma duobushaemuli; how it was run: as §3
Kodamaea ohmeri = assay: Antifungal activity against Kodamaea ohmeri AR Bank # 396 assessed as fungal growth inhibition by double dilution method; type: functional; how it was run: as §3
[Candida] auris [28] = Antifungal activity against Candida auris AR Bank # 382 assessed as fungal growth inhibition by double dilution method; type: functional; details: Candidozyma auris; how it was run: as §3
Pichia kudriavzevii [29] = assay: Antifungal activity against Pichia kudriavzevii ATCC 6258 assessed as fungal growth inhibition by double dilution method; type: functional; how it was run: as §3
Candida albicans [30] = assay: Antifungal activity against itraconazole/fluconazole susceptible Candida albicans ATCC MYA-2310 assessed as fungal growth inhibition by double dilution method; type: functional; how it was run: as §1
Aspergillus fumigatus [31] = assay: Antifungal activity against Aspergillus fumigatus NRRL 5109 assessed as fungal growth inhibition by double dilution method; type: functional
[Candida] auris [32] = Antifungal activity against Candida auris AR Bank # 385 assessed as fungal growth inhibition by double dilution method; type: functional; details: Candidozyma auris; how it was run: as §3
Aspergillus flavus = assay: Antifungal activity against Aspergillus flavus ATCC MYA-3631 assessed as fungal growth inhibition by double dilution method; type: functional
Aspergillus terreus = assay: Antifungal activity against Aspergillus terreus ATCC MYA-3633 assessed as fungal growth inhibition by double dilution method; type: functional
Saccharomyces cerevisiae [33] = assay: Antifungal activity against Saccharomyces cerevisiae AR Bank # 400 assessed as fungal growth inhibition by double dilution method; type: functional; how it was run: as §3
Candida albicans [34] = assay: Antibiofilm activity against Candida albicans ATCC 10231 assessed as reduction in biofilm production at 1.96 to 3.9 microg/ml by biofilm formation assay; type: functional, organism-based; details: dose 1.96-3.9 µg/ml

O=C(NNc1ccc(F)cc1)c1ccccn1
MIC (Candida albicans [1]): 0.98 µg/mL (≈ 4.24 µM) | Activity (J774.A1): Non-Toxic | MIC ([Candida] auris [2]): 0.49 µg/mL (≈ 2.12 µM) | MIC (Candida albicans [3]): 1.95 µg/mL (≈ 8.43 µM) | MIC (Candida duobushaemulonii [4]): 0.49 µg/mL (≈ 2.12 µM) | MIC ([Candida] auris [5]): 0.98 µg/mL (≈ 4.24 µM) | MIC (Aspergillus fumigatus [6]): 31.3 µg/mL (≈ 135 µM) | MIC ([Candida] auris [7]): 1.95 µg/mL (≈ 8.43 µM) | Activity (HEK293): Non-Toxic | MIC (Candida albicans [8]): 0.12 µg/mL (≈ 0.519 µM) | MIC (Aspergillus fumigatus [9]): 15.6 µg/mL (≈ 67.5 µM) | MIC ([Candida] auris [10]): 3.9 µg/mL (≈ 16.9 µM) | MIC ([Candida] auris [11]): 0.98 µg/mL (≈ 4.24 µM) | MIC (Pichia kudriavzevii [12]): 0.24 µg/mL (≈ 1.04 µM) | MIC ([Candida] auris [13]): 3.9 µg/mL (≈ 16.9 µM) | MIC ([Candida] auris [14]): 0.49 µg/mL (≈ 2.12 µM) | MIC ([Candida] auris [15]): 0.98 µg/mL (≈ 4.24 µM) | MIC (Candida duobushaemulonii [16]): 0.49 µg/mL (≈ 2.12 µM) | MIC (Cryptococcus neoformans): 0.24 µg/mL (≈ 1.04 µM) | MIC (Aspergillus nidulans): 0.49 µg/mL (≈ 2.12 µM) | MIC (Nakaseomyces glabratus [17]): 1.95 µg/mL (≈ 8.43 µM) | MIC ([Candida] auris [18]): 0.98 µg/mL (≈ 4.24 µM) | MIC ([Candida] auris [19]): 0.98 µg/mL (≈ 4.24 µM) | MIC (Nakaseomyces glabratus [20]): 1.95 µg/mL (≈ 8.43 µM) | MIC (Candida albicans [21]): 3.9 µg/mL (≈ 16.9 µM) | MIC (Candida albicans [22]): 0.98 µg/mL (≈ 4.24 µM) | MIC (Clavispora lusitaniae): 1.95 µg/mL (≈ 8.43 µM) | MIC (Candida albicans [23]): 0.49 µg/mL (≈ 2.12 µM) | MIC (Saccharomyces cerevisiae [24]): 3.9 µg/mL (≈ 16.9 µM) | MIC ([Candida] haemuloni [25]): 0.12 µg/mL (≈ 0.519 µM) | MIC ([Candida] haemuloni [26]): 0.24 µg/mL (≈ 1.04 µM) | MIC (Candida duobushaemulonii [27]): 0.24 µg/mL (≈ 1.04 µM) | MIC (Kodamaea ohmeri): 0.24 µg/mL (≈ 1.04 µM) | MIC ([Candida] auris [28]): 1.95 µg/mL (≈ 8.43 µM) | MIC (Pichia kudriavzevii [29]): 0.12 µg/mL (≈ 0.519 µM) | MIC (Candida albicans [30]): 1.95 µg/mL (≈ 8.43 µM) | MIC (Aspergillus fumigatus [31]): 7.8 µg/mL (≈ 33.7 µM) | MIC ([Candida] auris [32]): 0.98 µg/mL (≈ 4.24 µM) | MIC (Aspergillus flavus): 31.3 µg/mL (≈ 135 µM) | MIC (Aspergillus terreus): 1.95 µg/mL (≈ 8.43 µM) | MIC (Saccharomyces cerevisiae [33]): 1.95 µg/mL (≈ 8.43 µM) | Activity (Candida albicans [34]): Active
